From PubChem
beta cell repl: inducers of MIN6 beta-cell proliferation, primary screen, ATP luminescence, uHTS | MIN6 cells proliferation, ATPlite luminescence, 48 h; cells starved in 0.2% serum; 100% = growth in 10% serum | proliferation, % at 10 µM | hit rate 0.29% among 330,000;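 active means compounds whose signal lies at least 3.5 SD above the mean of all wells on their plate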;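 further: 0% = DMSO-treated cells in low-serum medium and 100% = 10% serum control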
TMEM16A inh: TMEM16A chloride channel inhibitors, primary screen, cell-based, HTS | normalized B-score (activity score, 25-100; higher = stronger inhibition) at 10 µM | hit rate 1.2% among 310,000 | HEK293 TMEM16A/YFP iodide influx fluorescence, ionomycin | Anoctamin-1 (Mus musculus), Q8BHY3;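 active means ratio plate-corrected score three or more library SD toward inhibition, starting fluorescence score within five deviations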;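 further: score derived from kinetic fluorescence span divided by baseline fluorescence per well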
ANO1 activ: TMEM16A chloride channel activators or potentiators, primary screen, cell-based, HTS; AID 623877, 2012; B-score at 10 µM; HEK293 TMEM16A/YFP-H148Q/I152L, iodide quench fluorescence; active compounds read low; Anoctamin-1 (Mus musculus), Q8BHY3; hit rate 0.3% among 340,000;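 active means fluorescence-ratio B-score plate-corrected deviation score at least 3 library SD below zero, with starting fluorescence score within 5 deviations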;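 further: channel opened by trigger with iodide after compound preincubation; score built on the fluorescence ratio of max minus min over baseline; more negative score means more quench and so TMEM16A activation or potentiation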
MC4R barr agon: MC4R agonists recruiting beta-arrestin, primary screen, cell-based, luminescence, agonist arm of biased-ligand search. U2OS MC4R beta-arrestin complementation; percent of melanotan II response, DMSO zero. activation, % at 8.9 µM. hit rate 0.98% among 360,000;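 active means activation above a per-plate cutoff, the mean activation of sample wells on that plate plus 3 SD, cut at about 8% in these data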
MC4R antagonist: MC4R antagonists of cAMP signaling, primary screen, cell-based, TR-FRET, antagonist arm of biased-ligand search; MC4R-expressing cells, MTII-stimulated cAMP, LANCE TR-FRET; inhibition, % at 6.5 µM; hit rate 0.48% among 360,000;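 active means inhibition above its plate's cutoff, the mean of tested wells on that plate plus 3 SD, cut at about 29% in these data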;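 further: 0% = Melanotan II alone and 100% = Melanotan II plus saturating MCL0020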
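Assay system: U2OS-MC4R stable cell line; Also added: Melanotan II; Technique: Eu-cAMP/anti-cAMP TR-FRET, emission 671 nm; Times: 30-min compound, 1-h challenge, 1-h detection, room temperature.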
HTR2A ag: mouse Htr2a agonists via beta-arrestin recruitment, primary screen, cell-based, luminescence; hit rate 0.66% among 360,000; activation, % at 7.6 µM; CHO-K1 mHTR2A beta-arrestin complementation; percent of 30 µM serotonin response; AID 624169, 2012; 5-hydroxytryptamine receptor 2A (Mus musculus), P35363;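 active means activation above a run cutoff, the mean activation of all tested compounds plus 3 SD, cut at about 14% in these data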;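 further: 0% = plate median of compound wells and 100% = 30 µM serotonin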
Target sequence (P35363 whole entry, looked up): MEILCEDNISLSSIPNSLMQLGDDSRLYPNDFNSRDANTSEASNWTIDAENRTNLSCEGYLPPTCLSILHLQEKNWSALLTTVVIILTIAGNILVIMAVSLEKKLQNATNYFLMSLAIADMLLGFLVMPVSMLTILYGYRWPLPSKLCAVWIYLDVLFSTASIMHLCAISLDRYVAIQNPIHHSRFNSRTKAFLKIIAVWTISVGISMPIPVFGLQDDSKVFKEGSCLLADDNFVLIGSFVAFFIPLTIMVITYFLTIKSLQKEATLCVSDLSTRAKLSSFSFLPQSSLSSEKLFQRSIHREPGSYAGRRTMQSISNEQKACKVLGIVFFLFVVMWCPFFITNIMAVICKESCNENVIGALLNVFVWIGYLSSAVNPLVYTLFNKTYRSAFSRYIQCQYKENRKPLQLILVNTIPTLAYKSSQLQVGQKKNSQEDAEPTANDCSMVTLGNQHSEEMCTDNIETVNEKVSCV
Numbers without * were called inactive; i = inactive; . = no result given. In the library only some 3.4% were active in any assay of this set; here they are far more common.

SMILES	beta cell repl	TMEM16A inh	ANO1 activ	MC4R barr agon	MC4R antagonist	HTR2A ag
CCOc1ccc(Nc2oc(-c3ccco3)nc2C#N)cc1	-1.2	i	i	2.1	9.4	3.4
COc1ccc(-c2ccc3c(c2)S(=O)(=O)c2cccc(C(=O)N4CCN(C5CCCCC5)CC4)c2C3=O)cc1OC	-5.4	.	i	1.9	11.3	-4.2
O=C(NCc1ccc2c(c1)OCO2)c1c(-c2ccccc2)sc2ccccc12	-0.7	.	i	21.0*	7.4	4.7
COc1ccc(CNC[C@@H](CCCCN(C)Cc2ccc(OC)cc2)N2C[C@H](c3ccccc3)N(CCc3ccc(Cl)c(Cl)c3)C(=O)C2=O)cc1	-7.7	i	i	25.0*	30.0*	-2.5
Cc1csc(NC(=O)CSc2nc(=O)n(CCN(C)C)c3c2CCCC3)n1	1.8	i	i	-2.5	10.9	-4.8
Cc1ccccc1OCC(O)CN1CCN(c2ccc(Cl)cc2)CC1 (stereo unspecified)	-1.7	i	i	8.2*	7.5	-14.2
COc1ccc(C2CC(c3ccc4ccccc4c3)=NN2C(=O)CN2CCC(C(N)=O)CC2)cc1 (stereo unspecified)	-5.3	i	i	-0.6	-1.9	-0.6
Cc1ccc(N=C2C(=O)Nc3ccc(C)c(Br)c32)cc1	-1.9	25*	i	-1.1	1.9	-5.7
OC(CNCCc1ccc(Cl)cc1)COc1cc(Cl)ccc1Cl (stereo unspecified)	-6.1	i	i	29.9*	6.8	-17.0
CN(C)S(=O)(=O)c1cccc(-c2nnc(SCc3ccc4c(c3)OCCO4)o2)c1	-2.5	i	-17.4*	-2.1	-1.8	-0.5
S=C(NCc1ccc(Cl)cc1)Nc1ccccc1	-4.5	i	i	-2.9	-2.6	-2.6
CCCNC(=O)C1(C)CCN(C(=O)c2cccc(C(F)(F)F)c2)C1 (stereo unspecified)	.	.	.	-2.5	-3.0	0.0
CSc1nnc(N2C(=O)C(O)=C(C(=O)c3ccco3)C2c2ccccc2F)s1 (stereo unspecified)	-3.3	i	-4.76*	-2.1	2.1	1.9
O=C(CSc1nnc(CNC(=O)c2ccccc2)o1)Nc1nccs1	-1.1	i	i	1.3	18.4	-4.1
Cc1ccc(NC(=O)Nc2nnc(Cc3ccc([N+](=O)[O-])cc3)s2)cc1	0.0	i	i	9.3*	-9.8	1.8
CN(C)C(=O)CSc1n[nH]c(=O)n1CCc1ccccc1	-2.1	i	i	0.8	-7.7	2.3
Cc1ccc(S(=O)(=O)c2ccc(Cl)cc2)cc1S(=O)(=O)N1CCOCC1	0.8	25*	i	-3.0	6.0	-7.5
Oc1ccc(Cl)cc1Cc1cc(Cl)ccc1O	-7.8	100*	i	0.3	2.7	4.8
CCOc1ccccc1NC(=O)CNC(=O)c1nn(-c2ccc(OC)c(OC)c2)c(=O)c2ccccc12	0.0	i	i	-2.5	5.6	7.8
Cc1cc(NC(=O)c2ccc(C#N)cc2)n(-c2ccccn2)n1	2.2	i	-30.4*	-0.1	1.8	2.4
CCCCOc1ccc(C(=O)N/C(=C\c2cccc([N+](=O)[O-])c2)C(=O)OCCC)cc1	-2.2	i	i	8.8*	16.2	-2.6
C=C1C[C@H]2[C@@H]3C=C(C)C4=CC(=O)CC[C@]4(C)[C@H]3CC[C@]2(C)[C@@]1(OC(C)=O)C(C)=O	-1.0	100*	i	-0.1	5.7	1.5
COc1ccc(C2=Nn3c(nnc3-c3ccccc3OC)SC2)cc1OC1CCOC1 (stereo unspecified)	-3.1	.	i	-0.8	-57.4	-2.8
CCCCc1c(Cc2ccccc2)ncn1CCc1ccccc1OC	.	.	.	.	.	-0.6
CCOC(=O)C1(CCOc2ccccc2)CCN(Cc2ccc(-n3cccn3)cc2)CC1	-4.6	25*	i	2.5	5.3	-4.2
SMILES	beta cell repl	TMEM16A inh	ANO1 activ	MC4R barr agon	MC4R antagonist	HTR2A ag
COc1cc(NC(=O)CN2CCC(Cc3ccccc3)CC2)c(C)cc1[N+](=O)[O-]	-0.8	i	i	9.5*	3.2	0.6
CC1(C)CC2(C)OC2C2(C1)N=NC(=Nc1ccccc1)O2 (stereo unspecified)	.	.	.	.	.	-0.3
COc1cc(CNCc2ccccn2)ccc1OCc1ccc(Cl)cc1Cl	-5.2	i	i	9.2*	29.8*	5.8
CN(C)c1ccc(P(=O)(OCc2ccccc2)C(O)c2ccncc2)cc1 (stereo unspecified)	3.8	25*	i	-0.5	-2.5	-1.4
COc1ccccc1CCNC(=O)C(=O)NCC1OCCN1S(=O)(=O)c1ccc(OC)c(OC)c1 (stereo unspecified)	5.3	100*	i	1.0	-0.3	9.7
Cc1ccc(S(=O)(=O)N(CC(=O)N2CCC(C)CC2)c2cccc(C)c2)cc1	3.4	25*	i	2.6	10.3	2.1
Cc1nc(N)sc1-c1csc(Nc2cccc(O)c2)n1	-3.2	i	i	-0.7	1.9	2.9
C=CCNc1nc(C(=O)OCC)nc2ccccc12	-4.6	100*	i	-1.8	-3.4	1.6
CCOC(=O)c1[nH]c2ccc(Cl)cc2c1NC(=O)c1nonc1C	-0.2	i	i	8.9*	3.7	0.9
CCC1CCCCN1C(=O)c1cccc(S(=O)(=O)Nc2cc(C(F)(F)F)ccc2Cl)c1 (stereo unspecified)	-2.2	25*	i	2.5	0.4	-0.7
O=C(CC(Nc1ccccc1)C(=O)O)c1ccccc1 (stereo unspecified)	-0.5	i	i	-1.4	0.6	0.3
FC(F)(F)c1cnc(N2CCN(C(=S)NCc3ccccc3)CC2)c(Cl)c1	-1.5	i	i	0.4	3.3	0.7
O=C(NNC(=O)c1ccccc1O)c1ccc(Cl)c(S(=O)(=O)N2CCc3ccccc32)c1	-7.8	100*	i	-5.2	16.1	2.9
C[C@H](CO)N1C[C@H](C)[C@@H](CN(C)S(C)(=O)=O)Oc2ccc(NS(=O)(=O)c3cn(C)cn3)cc2C1=O	-2.0	.	.	-2.3	9.4	-0.1
CC1(C)CC2CC(C)(CN2S(=O)(=O)c2ccc(C(=O)Nc3cc(S(=O)(=O)N4CCOCC4)ccc3Cl)cc2)C1 (stereo unspecified)	0.0	i	-11.8*	-1.9	18.3	-3.0
Cc1ccc(-c2cc(NC(=O)c3ccccc3)on2)cc1	-0.8	i	i	5.7	0.9	0.5
